Source: PubChem BioAssay
Hits are enriched below; roughly 0.62% of the tested compounds scored in any of these assays.
PMI act: increases human mannose-6-phosphate isomerase activity. purified human PMI, coupled resazurin fluorescence, 20 min; active compounds read high; 1 = vehicle control, 0 substrate-free wells. activation factor at 20 µM. 190,000 compounds, 0.005% hits;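 active = activation factor of 2 or more at 20 µM, relative to plate controls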
TNAP inh hiacc: TNAP (human) inhibition, high acceptor. purified TNAP, CDP-star luminescence, 1 M DEA. inhibition, % at 20 µM. 200,000 compounds, 0.03% hits;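 active = over 50% inhibition of tissue-nonspecific alkaline phosphatase at 20 µM in the single-dose screen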;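 also: plate controls were DMSO wells for no effect and EDTA-quenched wells as full inhibition for full effect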
Target sequence (P05186 whole entry, looked up): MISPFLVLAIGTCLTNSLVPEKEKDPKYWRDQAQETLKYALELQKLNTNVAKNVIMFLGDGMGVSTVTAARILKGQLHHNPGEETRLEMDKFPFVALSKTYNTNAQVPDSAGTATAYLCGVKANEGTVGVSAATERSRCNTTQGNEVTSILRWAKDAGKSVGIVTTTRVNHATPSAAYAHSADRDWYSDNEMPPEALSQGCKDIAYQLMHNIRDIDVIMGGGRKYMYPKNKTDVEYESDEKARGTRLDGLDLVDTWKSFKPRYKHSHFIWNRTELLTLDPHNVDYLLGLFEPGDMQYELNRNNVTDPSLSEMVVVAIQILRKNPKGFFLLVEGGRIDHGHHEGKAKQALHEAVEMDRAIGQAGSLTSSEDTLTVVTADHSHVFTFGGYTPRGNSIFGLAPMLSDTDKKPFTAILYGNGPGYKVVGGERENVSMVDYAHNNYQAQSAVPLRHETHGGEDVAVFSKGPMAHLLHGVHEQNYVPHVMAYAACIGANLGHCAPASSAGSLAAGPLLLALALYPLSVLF
PMI act hi M6P: increases human PMI activity with near-saturating mannose 6-phosphate; P34949; coupled PMI enzyme assay, resazurin fluorescence, 20 min; active compounds read high; 1 = untreated enzyme, 0 = substrate-free blank; activation factor at 20 µM; 190,000 compounds, 0.34% hits; AID 1216;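 active = activation factor of 2 or more at 20 µM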
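assay system = human phosphomannose isomerase with PGI, G6PDH, diaphorase coupling enzymes | quantity = 15 ng/mL PMI | incubation = enzyme reaction with compound 20 min at room temperature | medium = HEPES pH 7.4 buffer with MgCl2 and Tween-20 | compound dosing = one concentration, 20 µM, in 1% DMSO | measured by = Diaphorase-driven resazurin-to-resorufin fluorescence, excitation 544, emission 590 nm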
TNAP inh noacc: inhibitors of human TNAP without phosphate acceptor; P05186; purified TNAP, CDP-star luminescence, 30 min; inhibition, % at 20 µM; 200,000 compounds, 0.26% hits; AID 1012;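 active = tissue-nonspecific alkaline phosphatase inhibition above about 50% at 20 µM in the single-dose screen, limit read from the data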;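 also: 0% = DMSO negative control and 100% = EDTA positive control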
TNAP act hiacc: increases human TNAP activity under high phosphate acceptor concentration. purified TNAP, CDP-star luminescence, 1 M DEA, 30 min; active compounds read high; 0 = EDTA background, 1 = DMSO-only activity. activation factor at 20 µM. 200,000 tested, under 10 active;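 active = activation factor at least 2 at 20 µM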
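Test system – human TNAP · Doses – 20 µM single point · Incubation – 30 min, room temperature · Signal – luminescent substrate turnover signal · Read-out basis – activation factor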
Starred values were filed as active, the others as inactive.

SMILES	PMI act	TNAP inh hiacc	PMI act hi M6P	TNAP inh noacc	TNAP act hiacc
Cc1nc2ccccc2c(=O)n1NC(=O)CCC(=O)O	0.9	1	0.9	-4	1
C/C(=N\Nc1nc(-c2ccc(C)cc2C)cs1)c1cc2ccccc2oc1=O	0.9	4	1.1	15	1
FC(F)(F)c1cccc(CN2CCC(c3cc(-c4cccs4)n[nH]3)CC2)c1	1	-5	0.9	-23	1
CCOc1cc(/C=C2\SC(=S)N(NC(=O)c3cccnc3)C2=O)ccc1O	1	51*	0.9	49	0.5
COCCOC(=O)c1cc(C(=O)c2cc(Cl)ccc2O)coc1=N	1	-2	1	-6	1
O=c1[nH]c(=O)c2cc([N+](=O)[O-])cc([N+](=O)[O-])c2[nH]1	1.7	0	2.2*	-4	1
C/C(=N/Nc1ccc(C)cc1)C1(C)N(O)C(C)(C)C(c2ccco2)=[N+]1[O-] (centres undefined)	1.9	-5	2.7*	-7	1
Cn1c(O)c(/C=N/Nc2ccccc2)c(=O)n(C)c1=O	1.7	1	2.6*	-11	1
CCOc1ccc(C(c2c(C)[nH][nH]c2=O)c2c(C)[nH][nH]c2=O)cc1OC	0.7	65*	0.6	47	0.4
CN(CCOC(=O)c1cccc(F)c1)Cc1ccccc1	1	-3	1.1	-17	1
COc1cc(C=C2C(=O)c3ccccc3C2=O)cc(OC)c1OC	1.2	9	1.2	4	0.9
Cc1nc(-c2ccccc2)cc(=O)[nH]1	1.1	-6	1.1	-13	1.1
OCCCC1CCCN(Cc2cn[nH]c2-c2ccc(F)cc2F)C1 (centres undefined)	1	-2	1.1	53*	1
Fc1ccc(N/N=C(/c2ccccc2)c2ccccn2)cc1	1.4	2	2*	-9	1
O=C(O)c1ccccc1Nc1ccccc1C(=O)O	1	1	1	5	1
N#Cc1cc2c(nc1S(=O)(=O)Cc1ccccc1)CCCC2	1.1	0	1.1	0	1
CSc1nc(-c2ccccc2)nn1S(=O)(=O)c1ccc(Cl)cc1	1	-7	1.1	2	1.1
Cc1cc(O)c(/C=N/Nc2ccc(Cl)cc2)c(=O)o1	1.3	2	2.1*	-6	1
CN1c2ccccc2C(C)(C)C12CCCC(=O)N2 (centres undefined)	1.4	5	2*	2	0.9
CSc1nncc(/C(C)=N\Nc2ccccc2C)n1	1.8	7	2.2*	-5	0.9
Cc1ccc(C(=O)NN2C(=O)C3C(C2=O)C2C=CC3C23CC3)cc1 (centres undefined)	1.1	-5	1.1	-4	1.1
Cc1nnsc1SCCNC(=O)Nc1ccc(Cl)cc1	1	-4	1	-12	1
Cc1nc(SCCC(C)C)c([N+](=O)[O-])[nH]1	1.6	0	1.6	9	1
COc1ccc(C2CCCN2C(=S)Nc2cccc(Cl)c2C)cc1OC (centres undefined)	0.9	-3	0.9	-3	1
CC1=CC(C)(C)Nc2ccc(OS(=O)(=O)c3ccc(C)cc3)cc21	0.6	-2	0.5	-4	1
SMILES	PMI act	TNAP inh hiacc	PMI act hi M6P	TNAP inh noacc	TNAP act hiacc
CC1CCC2(CC1)NC(=S)N(c1ccccc1)N2 (centres undefined)	1.9	-5	2.2*	2	1.1
C/C(=N\Nc1ccccc1)c1c(O)cc(C)oc1=O	1.9	-2	2.6*	-4	1
CCCCc1c(C)nc2ccc(Br)cc2c1SC(N)N	1.7	0	2.2*	13	1
CC(C)Cn1c(-c2ccc(F)cc2)n[nH]c1=S	0.9	2	1.1	18	1
COc1ccc(/C=C(\C#N)C(=O)N2CCOCC2)cc1Br	0.9	-2	0.9	-5	1
Cc1c(C(C)(C)C)c(C=S)n2ccccc12	1.6	-5	2*	14	1.1
Fc1ccccc1SCc1nnc(-c2ccccc2Br)o1	0.9	-1	1	0	1
O=C(C1CCN(Cc2cn[nH]c2-c2ccc(F)cc2F)CC1)N1CCOCC1	1	-5	1.1	51*	1.1
Cc1cccc(/N=C/c2c(O)cc(C)oc2=O)n1	1.1	-2	1.1	-6	1
CCCc1nn(-c2cc(Cl)ccc2OC)c2c1C(=O)CC(C)(C)C2	0.9	-3	0.9	-4	1
N#CCCN/N=C(\Cc1nc2ccccc2[nH]1)c1ccccc1	1	0	1	-5	1
CCCCCCCCC(=O)N/N=C(\C)c1cccnc1	1.5	0	2.3*	2	1
COc1c2ccccc2c(OC)c2ccccc12	1.3	3	1.2	-6	1
COc1ccc(C2CC(=O)C=C(NNS(=O)(=O)c3ccc(C)cc3)C2)cc1 (centres undefined)	1	-3	1	-4	1
COc1cccc(NC(=S)NN=C2CCC(C(C)(C)C)CC2)c1 (centres undefined)	1.5	-4	2.1*	-2	1
COc1ccc(-c2[nH]nc3oc(=O)c(CCO)c(C)c23)cc1	1.1	1	1	6	1
COc1ccccc1CNN	1.6	1	2.2*	-5	1
O=c1cc(CN2CCc3ccccc32)nc2sccn12	1.5	-4	1.8	-28	1
Cc1ccc(-c2nc(Nc3ccccc3)n[nH]2)cc1	0.9	0	0.9	50*	1
CC1CCCC/C1=N\NC(=S)Nc1cccnc1 (centres undefined)	1.7	1	1.9	-14	1
C/C(=N\Nc1ccc(Cl)c(Cl)c1)c1ccc(-n2ccnc2)cc1	1.7	-3	2.6*	2	1
FC(F)(F)c1cc(-c2cccs2)n[nH]1	0.9	-5	0.9	71*	1
CC1=NN(c2ccc(S(=O)(=O)O)cc2Cl)C(=O)C1	1.4	-6	2*	-10	1.1
COc1ccc(NC(=O)/C(Cl)=C(/Cl)S(=O)Cc2ccccc2Cl)cn1 (centres undefined)	1.1	-4	1	-16	1
COc1ccc2cc(N=Cc3nc(-c4ccc(C)cc4)oc3O)cnc2c1	1.2	4	1.1	1	1
Cc1ccc(C)c(NC(=S)N/N=C/C(C)c2ccccc2)c1 (centres undefined)	1	-2	1.1	-50	1
O=C(COC(=O)C12CC3CC(CC(C3)C1)C2)Nc1ccccc1F	1	-6	1	-12	1.1
O=C(O)c1cccc(N/N=C/c2sc(N3CCOCC3)nc2-c2ccccc2)c1	1.6	3	2.5*	-1	1
